Test results published in ChEMBL document CHEMBL2029224, “Prenylation at the indole ring leads to a significant increase of cytotoxicity of tryptophan-containing cyclic dipeptides” (Bioorg Med Chem Lett, 2012).
≈ marks a conversion by molar mass, not a printed value.

Legend:
Assay type in all cases: functional, cell-based
[1] = tested on: A2780; assay: Cytotoxicity against human cisplatin sensitive A2780 cells after 72 hrs by MTT assay; conditions: A2780, 72 h
In short: (§1)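 Cells kept in RPMI 1640 with 10% FCS and penicillin/streptomycin at 37 °C, 5% CO2, grown to 80% confluency. Seeded at 30,000 cells/well (K562) or 8,000 cells/well (A2780 sens and cisplatin-resistant CisR). After 24 h, exposed to increasing concentrations for 72 h. MTT added, formazan dissolved in DMSO, absorbance read at 544/690 nm. Viability relative to untreated cells (100%), triplicates, IC50.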

[2] = tested on: K562; assay: Cytotoxicity against human K562 cells after 72 hrs by MTT assay; conditions: K562, 72 h; in short: as §1
[3] = tested on: A2780; assay: Cytotoxicity against human cisplatin resistant A2780 cells after 72 hrs by MTT assay; conditions: A2780, 72 h; in short: as §1
[4] = Cytotoxicity against mouse tsFT210 cells

CC(C)=CCc1[nH]c2ccccc2c1C[C@@H]1NC(=O)[C@H]2CCCN2C1=O
IC50 [1]: 106 µM
IC50 [2]: 34.7 µM
IC50 [3]: 92 µM

C[C@@H]1NC(=O)[C@@H](Cc2c[nH]c3ccccc23)NC1=O
IC50 [1]: > 100 µM
IC50 [2]: > 100 µM
IC50 [3]: > 100 µM

CC(C)=CCc1[nH]c2ccccc2c1C[C@@H]1NC(=O)[C@@H]2CCCN2C1=O [TRYPROSTATIN B]
IC50 [1]: 82.8 µM
IC50 [2]: 21.1 µM
MIC [4]: 4.4 µM (≈ 1.55 µg/mL)
IC50 ([4]; tsFT210): 18.8 µM
IC50 [3]: 85.9 µM

C[C@H]1NC(=O)[C@H](Cc2c[nH]c3ccccc23)NC1=O
IC50 [1]: > 100 µM
IC50 [2]: > 100 µM
IC50 [3]: > 100 µM

CC(C)=CCc1[nH]c2ccccc2c1C[C@@H]1NC(=O)[C@H](Cc2ccccc2)NC1=O
IC50 [1]: 87 µM
IC50 [2]: 70.4 µM
IC50 [3]: 81.6 µM

CC(C)=CCc1[nH]c2ccccc2c1C[C@H]1NC(=O)[C@H](C)NC1=O
IC50 [1]: 86.2 µM
IC50 [2]: 35.3 µM
IC50 [3]: 84.3 µM

O=C1N[C@@H](Cc2c[nH]c3ccccc23)C(=O)N2CCC[C@@H]12 [BREVIANAMIDE F]
IC50 [1]: > 100 µM
IC50 [2]: > 100 µM
IC50 [3]: > 100 µM

C[C@@H]1NC(=O)[C@H](Cc2c[nH]c3ccccc23)NC1=O
IC50 [1]: > 100 µM
IC50 [2]: > 100 µM
IC50 [3]: > 100 µM

O=C1N[C@@H](Cc2c[nH]c3ccccc23)C(=O)N[C@H]1Cc1ccc(O)cc1
IC50 [1]: > 100 µM
IC50 [2]: > 100 µM
IC50 [3]: > 100 µM

CC(C)=CCc1[nH]c2ccccc2c1C[C@H]1NC(=O)[C@@H]2CCCN2C1=O
IC50 [1]: 100 µM
IC50 [2]: 40.4 µM
IC50 [3]: 87.8 µM

CC(C)=CCc1[nH]c2ccccc2c1C[C@@H]1NC(=O)[C@H](CC(C)C)NC1=O
IC50 [1]: 92.6 µM
IC50 [2]: 30.1 µM
IC50 [3]: 75 µM

O=C1N[C@@H](Cc2c[nH]c3ccccc23)C(=O)N2CCC[C@H]12
IC50 [1]: > 100 µM
IC50 [2]: > 100 µM
IC50 [3]: > 100 µM

CC(C)=CCc1[nH]c2ccccc2c1C[C@@H]1NC(=O)[C@H](C)NC1=O
IC50 [1]: 89.8 µM
IC50 [2]: 35.2 µM
IC50 [3]: 82.2 µM

O=C1N[C@H](Cc2c[nH]c3ccccc23)C(=O)N2CCC[C@H]12
IC50 [1]: > 100 µM
IC50 [2]: > 100 µM
IC50 [3]: > 100 µM

CC(C)=CCc1[nH]c2ccccc2c1C[C@@H]1NC(=O)CNC1=O
IC50 [1]: 82.4 µM
IC50 [2]: 16.7 µM
IC50 [3]: 85.2 µM

CC(C)=CCc1[nH]c2ccccc2c1C[C@H]1NC(=O)[C@@H](C)NC1=O
IC50 [1]: 85 µM
IC50 [2]: 34.7 µM
IC50 [3]: 81.1 µM

O=C1N[C@@H](Cc2c[nH]c3ccccc23)C(=O)N[C@H]1Cc1c[nH]c2ccccc12
IC50 [1]: > 100 µM
IC50 [2]: > 100 µM
IC50 [3]: > 100 µM

CC(C)=CCc1[nH]c2ccccc2c1C[C@H]1NC(=O)[C@H]2CCCN2C1=O
IC50 [1]: 93.1 µM
IC50 [2]: 30.9 µM
IC50 [3]: 85.6 µM

CC(C)C[C@@H]1NC(=O)[C@H](Cc2c[nH]c3ccccc23)NC1=O
IC50 [1]: > 100 µM
IC50 [2]: > 100 µM
IC50 [3]: > 100 µM

O=C1N[C@@H](Cc2c[nH]c3ccccc23)C(=O)N[C@H]1Cc1ccccc1
IC50 [1]: > 100 µM
IC50 [2]: > 100 µM
IC50 [3]: > 100 µM

CC(C)=CCc1[nH]c2ccccc2c1C[C@@H]1NC(=O)[C@H](Cc2c[nH]c3ccccc23)NC1=O
IC50 [1]: 89.7 µM
IC50 [2]: 29.8 µM
IC50 [3]: 80.8 µM

O=C1N[C@H](Cc2c[nH]c3ccccc23)C(=O)N2CCC[C@@H]12
IC50 [1]: > 100 µM
IC50 [2]: > 100 µM
IC50 [3]: > 100 µM

CC(C)=CCc1[nH]c2ccccc2c1C[C@@H]1NC(=O)[C@@H](C)NC1=O
IC50 [1]: 77.2 µM
IC50 [2]: 34.5 µM
IC50 [3]: 77 µM

CC(C)=CCc1[nH]c2ccccc2c1C[C@@H]1NC(=O)[C@H](Cc2c[nH]cn2)NC1=O
IC50 [1]: 91.8 µM
IC50 [2]: 32.2 µM
IC50 [3]: 91.7 µM

O=C1N[C@@H](Cc2c[nH]c3ccccc23)C(=O)N[C@H]1Cc1c[nH]cn1
IC50 [1]: > 100 µM
IC50 [2]: > 100 µM
IC50 [3]: > 100 µM

CC(C)=CCc1[nH]c2ccccc2c1C[C@@H]1NC(=O)[C@H](Cc2ccc(O)cc2)NC1=O
IC50 [1]: 89.8 µM
IC50 [2]: 31.6 µM
IC50 [3]: 83.3 µM

O=C1CNC(=O)[C@H](Cc2c[nH]c3ccccc23)N1
IC50 [1]: > 100 µM
IC50 [2]: > 100 µM
IC50 [3]: > 100 µM

C[C@H]1NC(=O)[C@@H](Cc2c[nH]c3ccccc23)NC1=O
IC50 [1]: > 100 µM
IC50 [2]: > 100 µM
IC50 [3]: > 100 µM
